Experimental data as given in ChEMBL document CHEMBL6177937, “Design, synthesis, and biological evaluation of novel thiazole derivatives as PI3K/mTOR dual inhibitors” (RSC Med Chem, 2024).
pIC50: −log10 of the molar value.

Tests used:
[1] = tested on: SW-620; assay: Growth inhibition of human SW620 cells measured after 48 hrs by SRB assay; format: functional
How it was run: (§1)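 NCI 60-line SRB screen: cells seeded […], grown 24 h at 37°C, 5% CO2, then exposed 48 h to five concentrations (10-fold or ½-log dilutions from DMSO stock). Adherent cells fixed with cold TCA (final 10%), suspension cells with 80% TCA (final 16%); SRB stained, read at 515 nm. GI50 from time-zero, control and treated absorbances.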

[2] = tested on: HCT-116; assay: Growth inhibition of human HCT-116 cells measured after 48 hrs by SRB assay; format: functional
How it was run: (§2)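 NCI 60-line format with five concentrations (10-fold or ½-log serial dilutions) from DMSO stocks in medium with 50 μg/mL gentamicin. Cells preincubated 24 h, then exposed 48 h at 37°C, 5% CO2. Time-zero plates TCA-fixed. SRB absorbance read at 515 nm. GI50 taken from [(Ti−Tz)/(C−Tz)]×100 = 50. Out-of-range values are expressed as > or < the highest or lowest concentration tested.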

[3] = tested on: LOX IMVI; assay: Growth inhibition of human LOX IMVI cells measured after 48 hrs by SRB assay; format: functional; conditions: for CC50: read-out: LC50 (the source's name); how it was run: as §2
[4] = tested on: RXF 393; assay: Growth inhibition of human RXF 393 cells measured after 48 hrs by SRB assay; format: functional; how it was run: as §1
[5] = tested on: EKVX; assay: Growth inhibition of human EKVX cells measured after 48 hrs by SRB assay; format: functional; how it was run: as §2
[6] = tested on: UO-31; assay: Growth inhibition of human UO-31 cells measured after 48 hrs by SRB assay; format: functional; conditions: for CC50: read-out: LC50 (the source's name); how it was run: as §1
[7] = Selectivity index, ratio of IC50 for human PCS-800-017 cells to IC50 for human HL-60 cells; format: toxicity; conditions: PCS-800-017 cells and HL-60 cells, read-out: Ratio IC50
[8] = tested on: SN12C; assay: Growth inhibition of human SN12C cells measured after 48 hrs by SRB assay; format: functional; how it was run: as §1
[9] = tested on: Panel NCI-60 (60 carcinoma cell lines); assay: Antiproliferative activity against human NCI-60 cells assessed as growth inhibition at 10 uM measured after 48 hrs by SRB assay relative to control; format: functional; conditions: read-out: GI
How it was run: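 NCI screen: cells seeded at […] per well and preincubated 24 h (37°C, 5% CO2). Compound stocks in DMSO, tested at a single 10 μM. Exposure 48 h. Adherent cells fixed with cold TCA (10% final), suspension cells with 16% TCA. SRB stain read at 515 nm. Percent growth inhibition reported against time-zero and untreated controls.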

[10] = tested on: OVCAR-3; assay: Growth inhibition of human OVCAR-3 cells measured after 48 hrs by SRB assay; format: functional; how it was run: as §2
[11] = tested on: ACHN; assay: Growth inhibition of human ACHN cells measured after 48 hrs by SRB assay; format: functional; how it was run: as §2
[12] = tested on: BT-549; assay: Growth inhibition of human BT-549 cells measured after 48 hrs by SRB assay; format: functional; how it was run: as §2
[13] = tested on: K562; assay: Growth inhibition of human K562 cells measured after 48 hrs by SRB assay; format: functional; how it was run: as §2
[14] = tested on: NCI-H322M; assay: Growth inhibition of human NCI-H322M cells measured after 48 hrs by SRB assay; format: functional; how it was run: as §2
[15] = tested on: SF-268; assay: Growth inhibition of human SF-268 cells measured after 48 hrs by SRB assay; format: functional; how it was run: as §1
[16] = tested on: SF-539; assay: Growth inhibition of human SF-539 cells measured after 48 hrs by SRB assay; format: functional; how it was run: as §1
[17] = tested on: RPMI-8226; assay: Growth inhibition of human RPMI-8226 cells measured after 48 hrs by SRB assay; format: functional; how it was run: as §1
[18] = tested on: OVCAR-5; assay: Growth inhibition of human OVCAR-5 cells measured after 48 hrs by SRB assay; format: functional; conditions: for CC50: read-out: LC50 (the source's name); how it was run: as §2
[19] = tested on: NCI-H460; assay: Growth inhibition of human NCI-H460 cells measured after 48 hrs by SRB assay; format: functional; how it was run: as §2
[20] = tested on: KM12; assay: Growth inhibition of human KM12 cells measured after 48 hrs by SRB assay; format: functional; how it was run: as §2
[21] = tested on: 786-0; assay: Growth inhibition of human 786-0 cells measured after 48 hrs by SRB assay; format: functional; conditions: for CC50: read-out: LC50 (the source's name); how it was run: as §2
[22] = tested on: OVCAR-8; assay: Growth inhibition of human OVCAR-8 cells measured after 48 hrs by SRB assay; format: functional; how it was run: as §2
[23] = tested on: A549; assay: Growth inhibition of human A549 cells measured after 48 hrs by SRB assay; format: functional; how it was run: as §2
[24] = tested on: CAKI-1; assay: Growth inhibition of human CAKI-1 cells measured after 48 hrs by SRB assay; format: functional; how it was run: as §2
[25] = tested on: UACC-62; assay: Growth inhibition of human UACC-62 cells measured after 48 hrs by SRB assay; format: functional; how it was run: as §1
[26] = tested on: U-251; assay: Growth inhibition of human U-251 cells measured after 48 hrs by SRB assay; format: functional; how it was run: as §1
[27] = tested on: A498; assay: Growth inhibition of human A498 cells measured after 48 hrs by SRB assay; format: functional; how it was run: as §2
[28] = tested on: NCI/ADR-RES; assay: Growth inhibition of human NCI/ADR-RES cells measured after 48 hrs by SRB assay; format: functional; how it was run: as §2
[29] = tested on: SNB-19; assay: Growth inhibition of human SNB-19 cells measured after 48 hrs by SRB assay; format: functional; how it was run: as §1
[30] = tested on: HL-60; assay: Induction of apoptosis in human HL-60 cells assessed as late apoptotic cells measured after 24 hrs by Annexin-V/propidium iodide staining based flow cytometry (reference value: 0.61%); format: functional
[31] = tested on: HCT-15; assay: Growth inhibition of human HCT-15 cells measured after 48 hrs by SRB assay; format: functional; how it was run: as §2
[32] = target: Serine/threonine-protein kinase mTOR (Homo sapiens, UniProt P42345); assay: Inhibition of recombinant human N-terminal FLAG-tagged mTOR (1362 to end residues) expressed in baculovirus infected Sf21 insect cells using ULight-4E-BP1 as substrate measured after 30 mins by LANCE ultra assay
[33] = tested on: MDA-MB-468; assay: Growth inhibition of human MDA-MB-468 cells measured after 48 hrs by SRB assay; format: functional; how it was run: as §2
[34] = tested on: HL-60; assay: Cell cycle arrest in human HL-60 cells assessed as decrease in accumulation of cells at S-phase at 2.32 uM measured after 24 hrs by propidium iodide staining based flow cytometry relative to control; format: functional; set-up: scale not given: the % may be the effect or the level left

For O=[N+]([O-])c1cc(/C=N/Nc2nc(-c3ccc(Cl)cc3)cs2)ccc1Cl, the GI50 [1] was 18.3 µM, the TGI [1] was 43.1 µM and the GI50 [2] was 16.3 µM. The TGI [2] was 36.6 µM, the GI50 [3] was 3.91 µM and the TGI [3] was greater than 100 µM. The CC50 [3] was greater than 100 µM, the GI50 [4] was 11.9 µM and the TGI [4] was 30.6 µM. The GI50 [5] was 10.3 µM, the TGI [5] was 22.9 µM and the GI50 [6] was 8.46 µM. For the same molecule, the TGI [6] was 20.7 µM, the CC50 [6] was 45.5 µM and the selectivity ratio [7] was 9.9. It also gave a GI50 [8] of 15.1 µM, a TGI [8] of 61.5 µM and an inhibition of growth at 10 µM [9] of 66%. The GI50 [10] was 1.73 µM, the TGI [10] was 3.13 µM and the GI50 [11] was 15.1 µM. The TGI [11] was 28.4 µM, the GI50 [12] was 14.5 µM and the TGI [12] was 40.4 µM. It also gave a GI50 [13] of 5.86 µM, a TGI [13] of 66.4 µM and a GI50 [14] of 3.23 µM. For the same molecule, the TGI [14] was 13.7 µM, the GI50 [15] was 8.44 µM and the TGI [15] was 31.8 µM. The GI50 [16] was 16.3 µM, the TGI [16] was 31.1 µM and the GI50 [17] was 2.31 µM. The TGI [17] was 6.29 µM, the GI50 [18] was 23 µM and the TGI [18] was 78.2 µM. The CC50 [18] was greater than 100 µM, the GI50 [19] was 13.6 µM and the TGI [19] was 26.5 µM. The GI50 [20] was 1.88 µM, the TGI [20] was 3.58 µM and the GI50 [21] was 19.8 µM. It also gave a TGI [21] of 61.3 µM, a CC50 [21] greater than 100 µM and a GI50 [22] of 14.9 µM. The TGI [22] was 54.1 µM, the GI50 [23] was 78.4 µM and the TGI [23] was greater than 100 µM. For the same molecule, the GI50 [24] was 14.6 µM, the TGI [24] was 32.1 µM and the GI50 [25] was 11.1 µM. For the same molecule, the TGI [25] was 26 µM, the GI50 [26] was 4.37 µM and the TGI [26] was 17 µM. It also gave a GI50 [27] of 14.8 µM, a TGI [27] of 39.6 µM and a GI50 [28] of 16.8 µM. The TGI [28] was 41.5 µM, the GI50 [29] was 10.5 µM and the TGI [29] was 24.2 µM. The Activity [30] was 17.92%, the GI50 [31] was 13.1 µM and the TGI [31] was 42.1 µM. The pIC50 [32] was 6.05, the GI50 [33] was 1.54 µM and the TGI [33] was 3.01 µM.

CCOc1cc(/C=N/Nc2nc(-c3cccc([N+](=O)[O-])c3)cs2)ccc1O showed a GI50 [1] of 3.53 µM, a TGI [1] of 11.6 µM and a GI50 [2] of 2.34 µM. The TGI [2] was 5.83 µM, the GI50 [3] was 1.73 µM and the TGI [3] was 3.59 µM. It also gave a CC50 [3] of 7.46 µM, a GI50 [4] of 1.89 µM and a TGI [4] of 4.82 µM. It also gave a GI50 [5] of 3.17 µM, a TGI [5] of 16.4 µM and a GI50 [6] of 2.29 µM. It also gave a TGI [6] of 8.85 µM, a CC50 [6] greater than 100 µM and a selectivity ratio [7] of 12.3. The GI50 [8] was 2.41 µM, the TGI [8] was 9.9 µM and the inhibition of growth at 10 µM [9] was 112%. The GI50 [10] was 2.31 µM, the TGI [10] was 4.43 µM and the GI50 [11] was 3.22 µM. The TGI [11] was 11.6 µM, the GI50 [12] was 2.84 µM and the TGI [12] was 8.12 µM. The GI50 [13] was 3.05 µM, the TGI [13] was 34.3 µM and the GI50 [14] was 4.32 µM. For the same molecule, the TGI [14] was 16.9 µM, the GI50 [15] was 3.45 µM and the TGI [15] was 27.4 µM. For the same molecule, the GI50 [16] was 1.78 µM, the TGI [16] was 4.15 µM and the GI50 [17] was 3.03 µM. It also gave a TGI [17] greater than 100 µM, a GI50 [18] of 3.79 µM and a TGI [18] of 16.2 µM. The CC50 [18] was 51.3 µM, the GI50 [19] was 2.4 µM and the TGI [19] was 5.81 µM. For the same molecule, the GI50 [20] was 1.94 µM, the TGI [20] was 3.63 µM and the GI50 [21] was 2.75 µM. It also gave a TGI [21] of 8.68 µM, a CC50 [21] of 81.8 µM and a GI50 [22] of 2.84 µM. It also gave a TGI [22] of 9.63 µM, a GI50 [23] of 3.45 µM and a TGI [23] of 14.1 µM. The GI50 [24] was 2.18 µM, the TGI [24] was 6.88 µM and the GI50 [25] was 2.39 µM. The TGI [25] was 6.56 µM, the GI50 [26] was 3.08 µM and the TGI [26] was 14.1 µM. For the same molecule, the Activity [34] was 2.5%, the GI50 [27] was 20.2 µM and the TGI [27] was 44.8 µM. The GI50 [28] was 2.72 µM, the TGI [28] was 8.59 µM and the GI50 [29] was 3.35 µM. For the same molecule, the TGI [29] was 20.8 µM, the Activity [30] was 16.27% and the GI50 [31] was 2.86 µM. The TGI [31] was 11.8 µM, the pIC50 [32] was 6.66 and the GI50 [33] was 2.17 µM. It also gave a TGI [33] of 4.61 µM.
